27 molecules from ChEMBL document CHEMBL1154472, “Synthesis and anti-HIV-1 integrase activities of 3-aroyl-2,3-dihydro-1,1-dioxo-1,4,2-benzodithiazines” (Eur J Med Chem, 2009) can be followed below.

Experiment [1] addresses T1, Human immunodeficiency virus type 1 integrase (Human immunodeficiency virus 1, UniProt Q7ZJM1). The experiment is described as follows: Inhibition of HIV1 integrase strand transfer activity. The gist of the method:
(§1)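 Wild-type HIV-1 IN, expressed in E. coli BL21(DE3)pLysS after 1 mM IPTG induction, was preincubated at 200 nM final with inhibitor at 30 °C for 30 min. The buffer held 50 mM NaCl, HEPES pH 7.5, 10% glycerol, 7.5 mM MnCl2, 0.1 mg/ml BSA, 10 mM 2-mercaptoethanol, 10% DMSO and 25 mM MOPS pH 7.2. IC50 was taken from the reaction.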

Experiment [2] deals with T1, Human immunodeficiency virus type 1 integrase. The experiment is described as follows: Inhibition of HIV1 integrase 3'-end processing activity in presence of magnesium. The essentials:
(§2)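 Wild-type HIV-1 IN (200 nM final), expressed in E. coli BL21(DE3)pLysS, was preincubated with inhibitor for 30 min at 30 °C in HEPES/MOPS buffer containing glycerol, BSA and 10% DMSO, with Mg2+ as the cofactor. IC50 was derived.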

For experiment [3] the target is unchanged. Briefly: Inhibition of HIV1 integrase strand transfer activity in presence of magnesium. The gist of the method: as §2
The target in experiment [4] is T2, Human immunodeficiency virus type 1 integrase (Human immunodeficiency virus 1, UniProt Q7ZJM1, H114A). The experiment is described as follows: Inhibition of HIV1 integrase H114A mutant 3'-end processing activity.
T2 sequence (Q7ZJM1 entry or part of it H114A): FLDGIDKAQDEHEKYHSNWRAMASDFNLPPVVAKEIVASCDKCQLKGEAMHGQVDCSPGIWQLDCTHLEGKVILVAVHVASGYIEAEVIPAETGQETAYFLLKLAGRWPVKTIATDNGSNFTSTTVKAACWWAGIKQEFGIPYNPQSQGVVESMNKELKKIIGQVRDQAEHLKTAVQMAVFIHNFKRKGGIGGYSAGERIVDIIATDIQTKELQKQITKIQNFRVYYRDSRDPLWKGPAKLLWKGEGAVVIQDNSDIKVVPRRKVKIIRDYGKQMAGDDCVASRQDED
For experiment [5], the target named is T3, Human immunodeficiency virus type 1 integrase (Human immunodeficiency virus 1, UniProt Q7ZJM1, Y99S). The experiment is described as follows: Inhibition of HIV1 integrase Y99S mutant strand transfer activity.
T3 sequence (Q7ZJM1 entry or part of it Y99S): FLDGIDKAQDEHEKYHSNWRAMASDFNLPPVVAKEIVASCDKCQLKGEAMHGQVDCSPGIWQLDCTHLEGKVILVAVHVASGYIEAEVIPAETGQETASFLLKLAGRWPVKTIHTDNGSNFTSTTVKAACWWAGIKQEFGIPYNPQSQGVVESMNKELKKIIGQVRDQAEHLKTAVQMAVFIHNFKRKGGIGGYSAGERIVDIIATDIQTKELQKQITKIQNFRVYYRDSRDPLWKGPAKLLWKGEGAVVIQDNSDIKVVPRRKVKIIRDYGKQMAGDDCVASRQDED
For experiment [6], the target named is T3, Human immunodeficiency virus type 1 integrase. Briefly: Inhibition of HIV1 integrase Y99S mutant 3'-end processing activity.
For experiment [7], the target named is T1, Human immunodeficiency virus type 1 integrase. Briefly: Inhibition of HIV1 integrase 3'-end processing activity. The essentials:
as §1

The target of experiment [8] is T2, Human immunodeficiency virus type 1 integrase. The experiment is described as follows: Inhibition of HIV1 integrase H114A mutant strand transfer activity.

T1 sequence (Q7ZJM1 whole entry): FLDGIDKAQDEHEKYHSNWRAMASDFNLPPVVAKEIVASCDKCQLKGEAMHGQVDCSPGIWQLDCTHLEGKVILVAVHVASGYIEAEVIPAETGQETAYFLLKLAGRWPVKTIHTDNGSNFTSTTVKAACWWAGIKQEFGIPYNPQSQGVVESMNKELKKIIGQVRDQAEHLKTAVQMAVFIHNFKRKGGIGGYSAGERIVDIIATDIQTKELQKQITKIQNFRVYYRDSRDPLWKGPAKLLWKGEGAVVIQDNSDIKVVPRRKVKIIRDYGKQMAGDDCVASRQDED

Turning to `Cc1cc2c(cc1Cl)SC(C(=O)c1ccccc1)NS2(=O)=O` (centres undefined), the concentration for half-maximal inhibition (IC50) in experiment [1] was found to be 5 µM; in experiment [2], 60 µM; in experiment [3], 27 µM; in experiment [4], 15 µM; in experiment [5], 18 µM; in experiment [6] it was 90 µM. Also, the IC50 in experiment [7] was found to be 7 µM; in experiment [8], 9 µM.
`Cc1cc2c(cc1Cl)SC(C(=O)c1ccccc1)=NS2(=O)=O`: the IC50 in experiment [1] worked out at 12 µM; in experiment [4] it was 15 µM; in experiment [5] it was 18 µM; in experiment [6], 90 µM; in experiment [7] it was 12 µM; in experiment [8], 9 µM.
For the molecule `Cc1cc(Cl)cc2c1S(=O)(=O)NC(C(=O)c1ccc(Cl)cc1)S2` (centres undefined), the 50% inhibitory concentration (IC50) is 14 µM in experiment [1] and 23 µM in experiment [7].
Consider `O=C(c1ccc(Cl)cc1)C1NS(=O)(=O)c2ccc(Cl)cc2S1` (centres undefined), for which the IC50 in experiment [1] is 4 µM; in experiment [2], 51 µM; in experiment [3], 25 µM; in experiment [4], 20 µM; in experiment [5] it was 20 µM; in experiment [6], 100 µM. The half-inhibitory concentration (IC50) was determined as 8 µM in experiment [7] and 18 µM in experiment [8].
Regarding `Cc1cc(Cl)cc2c1S(=O)(=O)NC(C(=O)c1ccc(Cl)c(Cl)c1)S2` (centres undefined), the 50% inhibitory concentration (IC50) in experiment [1] was 14 µM; in experiment [7] it was 20 µM.
For `Cc1cc(Cl)cc2c1S(=O)(=O)NC(C(=O)c1ccc3ccccc3c1)S2` (centres undefined), the IC50 in experiment [1] worked out at 6 µM; in experiment [2] it was 83 µM; in experiment [3] it was 51 µM; in experiment [4] it was 33 µM; in experiment [5], 23 µM; in experiment [6] it was 70 µM. The IC50 in experiment [7] was 9 µM; in experiment [8] it was 23 µM.
Turning to `Cc1cc(Cl)cc2c1S(=O)(=O)N=C(C(=O)c1ccc(Cl)cc1)S2`, the figures for the IC50 in experiment [1] and in experiment [7] were 25 µM and 22 µM, respectively.
In the same order, the values of `Cc1cc(Cl)cc2c1S(=O)(=O)N=C(C(=O)c1ccc(Cl)c(Cl)c1)S2` are 25 µM and 17 µM.
In the case of `COc1ccc(C(=O)C2NS(=O)(=O)c3cc(C)c(Cl)cc3S2)cc1` (centres undefined), the IC50 in experiment [1] came out at 17 µM; in experiment [7], 38 µM.
As to `O=C(c1ccc(Cl)c(Cl)c1)C1NS(=O)(=O)c2ccc(Cl)cc2S1` (centres undefined), the IC50 is 5 µM in experiment [1]; 58 µM in experiment [2]; 25 µM in experiment [3]; 18 µM in experiment [4]; 20 µM in experiment [5]; 90 µM in experiment [6]. In addition, the half-maximal inhibitory concentration (IC50) turned out to be 9 µM in experiment [7] and 18 µM in experiment [8].
For the molecule `Cc1cc2c(cc1Cl)SC(C(=O)c1ccc(Cl)c(Cl)c1)NS2(=O)=O` (centres undefined), the half-maximal inhibitory concentration (IC50) in experiment [1] came to 10 µM; in experiment [7], 20 µM.
For the molecule `Cc1cc2c(cc1Cl)SC(C(=O)c1ccc(Cl)cc1)=NS2(=O)=O`, the IC50 worked out at 65 µM in experiment [1]; 18 µM in experiment [4]; 20 µM in experiment [5]; 90 µM in experiment [6]; 30 µM in experiment [7]; 16 µM in experiment [8].
Consider `Cc1cc2c(cc1Cl)SC(C(=O)c1cccc([N+](=O)[O-])c1)=NS2(=O)=O`, for which the IC50 in experiment [1] came to 50 µM; in experiment [7], 57 µM.
The like results for `Cc1cc2c(cc1Cl)SC(C(=O)c1ccc(Cl)c(Cl)c1)=NS2(=O)=O` were, in that order, 7 µM and 15 µM.
In the case of `Cc1cc2c(cc1Cl)SC(C(=O)c1ccc3ccccc3c1)=NS2(=O)=O`, the results for the concentration for half-maximal inhibition (IC50) in experiment [1] and in experiment [7] were 3 µM and 28 µM, respectively.
The like results for `Cc1cc2c(cc1Cl)SC(C(=O)c1ccc(Br)cc1)NS2(=O)=O` (centres undefined) were, in that order, 3 µM and 4 µM.
Turning to `Cc1cc2c(cc1Cl)SC(C(=O)c1cccc([N+](=O)[O-])c1)NS2(=O)=O` (centres undefined), the IC50 in experiment [1] is 28 µM; in experiment [7], 32 µM.
For the molecule `Cc1cc(Cl)cc2c1S(=O)(=O)N=C(C(=O)c1ccc3ccccc3c1)S2`, the half-maximal inhibitory concentration (IC50) in experiment [1] is 7 µM; in experiment [4] it was 33 µM; in experiment [5], 23 µM; in experiment [6], 70 µM; in experiment [7] it was 22 µM; in experiment [8], 23 µM.
Consider `O=C(C1=NS(=O)(=O)c2ccc(Cl)cc2S1)c1ccc(Cl)c(Cl)c1`, for which the IC50 was determined as 124 µM in experiment [1]; 18 µM in experiment [4]; 20 µM in experiment [5]; 90 µM in experiment [6]; 61.2 µM in experiment [7]; 18 µM in experiment [8].
`O=C(C1=NS(=O)(=O)c2ccc(Cl)cc2S1)c1ccc2ccccc2c1`: the IC50 in experiment [1] was 8 µM; in experiment [4] it was 9 µM; in experiment [5] it was 15 µM; in experiment [6], 100 µM; in experiment [7], 8 µM; in experiment [8], 15 µM.
Turning to `COc1ccc(C(=O)C2=NS(=O)(=O)c3cc(C)c(Cl)cc3S2)cc1`, the IC50 was 33 µM in experiment [1] and 30 µM in experiment [7].
Consider `O=C(c1ccc2ccccc2c1)C1NS(=O)(=O)c2ccc(Cl)cc2S1` (centres undefined), for which the IC50 in experiment [1] is 3 µM; in experiment [2], 55 µM; in experiment [3], 28 µM; in experiment [4] it was 9 µM; in experiment [5], 15 µM; in experiment [6] it was 100 µM. Moreover, the IC50 in experiment [7] stood at 8 µM; in experiment [8] it was 15 µM.
For `O=C(c1ccc(Cl)c(Cl)c1)C1NS(=O)(=O)c2ccccc2S1` (centres undefined), the concentration for half-maximal inhibition (IC50) came out at 15 µM in experiment [1] and 22 µM in experiment [7].
Regarding `Cc1cc2c(cc1Cl)SC(C(=O)c1ccc(Cl)cc1)NS2(=O)=O` (centres undefined), the IC50 in experiment [1] came out at 4 µM; in experiment [2] it was 63 µM; in experiment [3], 40 µM; in experiment [4] it was 18 µM; in experiment [5], 20 µM; in experiment [6], 90 µM. Also, the 50% inhibitory concentration (IC50) in experiment [7] came out at 6 µM; in experiment [8] it was 16 µM.
For the molecule `Cc1cc2c(cc1Cl)SC(C(=O)c1ccc3ccccc3c1)NS2(=O)=O` (centres undefined), the results for the IC50 in experiment [1] and in experiment [7] were 30 µM and 57 µM, respectively.
In the case of `O=C(C1=NS(=O)(=O)c2ccc(Cl)cc2S1)c1ccc(Cl)cc1`, the IC50 in experiment [1] was determined as 90 µM; in experiment [4] it was 20 µM; in experiment [5], 20 µM; in experiment [6], 100 µM; in experiment [7], 100 µM; in experiment [8], 18 µM.
Regarding `Cc1cc2c(cc1Cl)SC(C(=O)c1ccc(Br)cc1)=NS2(=O)=O`, the half-maximal inhibitory concentration (IC50) in experiment [1] and in experiment [7] was 30 µM in each case.

Usually IC50 stands for the concentration that inhibits the measured activity by half.
